Bioassay records from PubChem BioAssay.
CHO parental Ca – ATP-evoked calcium signal inhibitors, parental CHO, primary screen, counter-screen for OX1R antagonist project, cell-based, fluorescence, Fluo-8 calcium dye. inhibition, % at 5.6 µM. actives 0.63% (n = 330,000). parental CHO-K1, ATP-induced calcium, Fluo-8 fluorescence;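 active = inhibition above that plate's mean sample inhibition plus 3 SD, cut at about 26% in these data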
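Material: parental CHO cells / Compound: single nominal dose of 5.6 µM per compound / Signal: Fluo-8 fluorescence / Replicates: singlicate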
GPR7 antag – GPR7 receptor antagonists, primary screen, cell-based, fluorescence, single concentration | actives 1.1% (n = 290,000) | inhibition, % at 4.4 µM | AID 1861, 2009 | Neuropeptides B/W receptor type 1 (Homo sapiens), P48145 | GPR7-expressing cells, fluorescence antagonist assay; in the data active = inhibition above about 16%, passing the limit was not always enough;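 also: cells stimulated with the agonist NPW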
Target sequence (P48145 whole entry, looked up): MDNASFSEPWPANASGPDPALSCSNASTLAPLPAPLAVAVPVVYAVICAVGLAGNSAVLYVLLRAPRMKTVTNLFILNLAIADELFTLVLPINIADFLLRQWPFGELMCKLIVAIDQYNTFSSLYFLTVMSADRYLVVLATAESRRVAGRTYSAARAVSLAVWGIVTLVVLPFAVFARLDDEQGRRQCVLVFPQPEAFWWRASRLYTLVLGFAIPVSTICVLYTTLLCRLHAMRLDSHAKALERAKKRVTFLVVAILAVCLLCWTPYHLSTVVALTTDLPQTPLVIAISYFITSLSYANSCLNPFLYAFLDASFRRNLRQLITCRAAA
OX1R antag-1 – OX1R (HCRTR1) antagonists, primary screen, fluorescence, CHO/OX1R cells, Fluo-8 calcium, orexin A; Fluo-8 calcium fluorescence; inhibition, % at 5 µM; actives 0.43% (n = 330,000); AID 434989, 2010;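 active = inhibition above its plate's threshold, mean inhibition of all tested compounds on the plate plus 3 SD, cut at about 37% in these data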
TAAR1 ag – human TAAR1 agonists, primary screen, Fluo-8 calcium fluorescence, CHO RD-HGA16 cells. Trace amine-associated receptor 1 (Homo sapiens), Q96RJ0. vehicle wells 0%, saturating PEA agonist 100%. activation, % at 3 µM. actives 0.99% (n = 360,000). AID 624467, 2012;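 active = activation above the mean activation of all test compounds in the run plus 3 SD, cut at about 38% in these data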
Target sequence (Q96RJ0 whole entry, looked up): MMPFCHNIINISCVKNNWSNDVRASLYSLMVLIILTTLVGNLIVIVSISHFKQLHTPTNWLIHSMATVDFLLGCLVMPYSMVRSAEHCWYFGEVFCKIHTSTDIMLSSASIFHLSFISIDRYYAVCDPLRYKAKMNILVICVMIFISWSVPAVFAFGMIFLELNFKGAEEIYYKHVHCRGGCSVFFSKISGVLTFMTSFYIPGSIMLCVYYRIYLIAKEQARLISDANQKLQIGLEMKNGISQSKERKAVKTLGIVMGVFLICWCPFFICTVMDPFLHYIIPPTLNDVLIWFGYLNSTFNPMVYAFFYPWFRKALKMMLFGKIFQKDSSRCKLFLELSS
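Assay system: CHO-derived RD-HGA16 cells with stable Gα16 and human TAAR1; timing: 17-24 h seeding, 75 min 37 °C dye, 30 min RT; read-out: % activation from peak over basal fluorescence ratio, DMSO-to-PEA scaled; measured by: kinetic Fluo-8 calcium fluorescence; benchmarks: low control DMSO, high control PEA (EC100); doses: 3 µM single concentration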
OX1R antag-2 – antagonists of human orexin 1 receptor (OX1R) | OX1R-expressing cells, FRET antagonist read-out | inhibition, % at 6.6 µM | actives 1.8% (n = 330,000); in the data active = inhibition mostly above about 38%, no sharp cut-off; inactive = mostly below about 40%
TAAR1 antag – human TAAR1 antagonists, primary screen, Fluo-8 calcium fluorescence, CHO RD-HGA16 cells; AID 624466, 2012; antagonist; actives 1.5% (n = 360,000); Trace amine-associated receptor 1 (Homo sapiens), Q96RJ0; inhibition, % at 3 µM;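 active = inhibition above a per-plate cutoff, the mean inhibition of test compounds on that plate plus 3 SD, cut at about 49% in these data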
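System: CHO RD-HGA16 cells bearing hTAAR1. Reagent: EC80 β-phenethylamine stimulus. Schedule: seeding 17-24 h prior, 75-min 37 °C, 30-min RT dye loading. Signal: Fluo-8 intracellular calcium dye fluorescence, real-time kinetic reads. Read-out: % inhibition from peak post-agonist over basal fluorescence ratio. Benchmarks: vehicle wells and EC80 agonist wells. Replicates: n of 1.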
TAAR1 ag conf – human TAAR1 agonists, retest of hits, confirmation, Fluo-8 calcium fluorescence, CHO RD-HGA16 cells; shares compounds with TAAR1 ag; actives 82% (n = 2,400); activation, % at 3 µM; scaled: DMSO 0%, maximal phenethylamine 100%;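 active = activation above a cutoff set at the run's mean compound activation plus 3 SD, cut at about 39% in these data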
Ga16 nonsel ag – nonselective calcium mobilization agonists, CHO-Ga16 cells, counter-screen for hTAAR1 agonist project, cell-based, fluorescence, CHO-Ga16 parental line | shares compounds with TAAR1 ag | Fluo-8 calcium fluorescence; normalized to maximal ATP response, DMSO zero | activation, % at 3 µM | actives 50% (n = 2,400) | AID 651787, 2012;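 active = activation above the run cutoff, the mean activation over all tested wells plus 3 SD, cut at about 12% in these data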
TAAR1 desens – TAAR1 desensitization by agonist hits, confirmation, counter-screen for TAAR1 agonist project, cell-based, fluorescence, tachyphylaxis. shares compounds with TAAR1 ag. CHO RD-HGA16 hTAAR1, Fluo-8 calcium, beta-PEA response inhibition. inhibition, % at 3 µM. actives 46% (n = 2,400);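 active = inhibition above the run cutoff, the mean inhibition of all test compounds plus 3 SD, cut at about 49% in these data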;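 also: beta-PEA stimulus applied at its EC80; loss of beta-PEA calcium signal after compound pretreatment read as receptor desensitization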
Ga16 nonsel ant – inhibition of ATP-evoked calcium response in CHO-Ga16 cells, counter-screen for TAAR1 agonist project, cell-based, fluorescence; AID 651952, 2012; CHO-Ga16 ATP-induced calcium, Fluo-8 fluorescence; shares compounds with TAAR1 ag; actives 39% (n = 2,400); inhibition, % at 3 µM;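 active = inhibition above the plate's mean compound inhibition plus 3 SD, computed per plate, cut at about 22% in these data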
Each line names hits and unclear results; the compound was inactive in the other large screens (follow-up assays come after a bar, where shown). Sampled rows, rich in hits. Any-hit rate of the full collection: about 4.6%.

CCC(C(=O)Nc1ccc(C)cc1)c1ccccc1 (centres undefined)	none
O=C(CC1Oc2ccc(Cl)cc2NC1=O)NC1CCCCCC1 (centres undefined)	none
Oc1ccc2ccccc2c1-c1sc(Nc2ccccc2)n[n+]1-c1ccc(F)cc1	none
CN1CCN(C2=Cc3ccc(Cl)cc3Sc3ccc(F)cc32)CC1	TAAR1 ag 49.1 | TAAR1 ag conf 57.0 | Ga16 nonsel ag 40.8 | TAAR1 desens 56.8 | Ga16 nonsel ant 43.7
O=C(O)c1ccc(-c2ccc(-c3ccccc3)cc2)s1	none (no result: TAAR1 ag, TAAR1 antag)
C[C@H](NC(=O)[C@@H]1CSC2c3ccccc3C(=O)N21)C(=O)NCCc1ccccc1 (some centres undefined)	TAAR1 ag 68.4 | TAAR1 ag conf 81.2 | Ga16 nonsel ag inactive | TAAR1 desens inactive | Ga16 nonsel ant inactive
CCOC(=O)c1c(C)[nH]c(C(=O)COC(=O)c2cnccn2)c1C	TAAR1 ag 74.2 (no result: GPR7 antag) | TAAR1 ag conf inactive | Ga16 nonsel ag inactive | TAAR1 desens inactive | Ga16 nonsel ant inactive
C#CCNC(=O)C[C@H]1C[C@@]2(C(=O)OC)C(=C[C@H](C(C)(C)C)O[C@@H]2C)N(CCCCCCCC)C1=O	none (no result: CHO parental Ca, GPR7 antag, OX1R antag-1, OX1R antag-2)
O=C(Cn1cnc([N+](=O)[O-])n1)N/N=C/c1ccccc1O	TAAR1 ag 52.9 | TAAR1 ag conf 68.6 | Ga16 nonsel ag inactive | TAAR1 desens inactive | Ga16 nonsel ant inactive
O=C1C(Cl)=C(NC(=O)c2ccccc2)C(=O)C(Cl)=C1NC(=O)c1ccccc1	TAAR1 ag 53.0, OX1R antag-2 48.5, TAAR1 antag 69.5 | TAAR1 ag conf inactive | Ga16 nonsel ag 20.7 | TAAR1 desens 55.0 | Ga16 nonsel ant 49.0
S=c1nc(NCCc2ccccc2Cl)c2ccccc2[nH]1	TAAR1 ag 51.6 (no result: CHO parental Ca, OX1R antag-1, OX1R antag-2) | TAAR1 ag conf inactive | Ga16 nonsel ag inactive | TAAR1 desens inactive | Ga16 nonsel ant 22.3
COc1ccc(C(CCN2CCCC(C)C2)c2c(OC)cc(OC)c3c(-c4ccccc4)cc(=O)oc23)cc1 (centres undefined)	TAAR1 ag 55.6 (no result: GPR7 antag) | TAAR1 ag conf 47.0 | Ga16 nonsel ag 37.1 | TAAR1 desens inactive | Ga16 nonsel ant 42.2
Cc1ccc(S(=O)(=O)N(C)c2ccc(C(=O)NCCc3ccccc3)cc2)cc1	none
CC(NCC(=O)Nc1ccccc1C(=O)NC1CC1)c1ccc(S(N)(=O)=O)cc1 (centres undefined)	none (no result: GPR7 antag)
Cc1ccccc1OCC(=O)NNC(=S)NC(=O)c1ccco1	TAAR1 ag 64.9 | TAAR1 ag conf inactive | Ga16 nonsel ag 22.8 | TAAR1 desens inactive | Ga16 nonsel ant inactive
CCN(c1cccc(C)c1)S(=O)(=O)c1c(C)[nH]c(C)c1C(=O)N1CCCCC1	none
N#CC1=C(N)Oc2cc3ccccc3cc2C1c1cccnc1 (centres undefined)	none
CCOc1ccc(-c2c(C(=O)N/N=C(\C)c3ccco3)nnn2-c2nonc2N)cc1	TAAR1 ag 115.0 | TAAR1 ag conf 101.3 | Ga16 nonsel ag 66.6 | TAAR1 desens inactive | Ga16 nonsel ant inactive
CC(C)c1ccc(N2C(=O)[C@@H]3Cc4ccccc4CN3C2=O)cc1	CHO parental Ca 45.2, TAAR1 ag 83.8, TAAR1 antag 81.7 | TAAR1 ag conf 76.5 | Ga16 nonsel ag 46.0 | TAAR1 desens 64.1 | Ga16 nonsel ant 46.9
CN1CCN(C2=Cc3ccccc3Sc3cc(F)ccc32)CC1	none
COc1ccc2oc(C(=O)OCC(=O)NCc3ccccc3OC)c(C)c2c1	CHO parental Ca 56, TAAR1 ag 70, TAAR1 antag 91 (no result: GPR7 antag) | TAAR1 ag conf inactive | Ga16 nonsel ag inactive | TAAR1 desens 52 | Ga16 nonsel ant inactive
COc1ccc(C(=O)Nc2ccccc2C(=O)O)cc1Cl	none
O=C(CCCn1cc([N+](=O)[O-])cn1)N1CCCCC1	none
O=C(O)C1C2C=CC(C2)C1C(=O)NCCCc1ccccc1 (centres undefined)	TAAR1 ag 76 | TAAR1 ag conf 80 | Ga16 nonsel ag inactive | TAAR1 desens inactive | Ga16 nonsel ant inactive
O=C(CSc1ccccc1)Nc1ccc(C(=O)Nc2ccc(O)cc2)cc1	TAAR1 ag 75.2 (no result: CHO parental Ca, OX1R antag-1, OX1R antag-2) | TAAR1 ag conf inactive | Ga16 nonsel ag inactive | TAAR1 desens inactive | Ga16 nonsel ant inactive
c1ccc2sc(C3CCN(Cc4nnnn4Cc4ccc5c(c4)OCO5)CC3)nc2c1	none
CCC(c1nnc(SCC(=O)NC23CC4CC(CC(C4)C2)C3)o1)N(C)C (centres undefined)	none
O=[N+]([O-])C1=CC=C2C(=NC3(CCCCC3)N2O)C1=NCCc1ccccc1	TAAR1 ag 44.2 (no result: CHO parental Ca, OX1R antag-1, OX1R antag-2) | TAAR1 ag conf 78.6 | Ga16 nonsel ag inactive | TAAR1 desens 50.4 | Ga16 nonsel ant inactive
COc1ccc(S(=O)(=O)Cc2ccc(C(=O)N3CCc4ccccc4C3)o2)cc1	TAAR1 ag 61.1, TAAR1 antag 61.0 | TAAR1 ag conf 91.5 | Ga16 nonsel ag 23.1 | TAAR1 desens 75.9 | Ga16 nonsel ant inactive
CC1Cn2c(nc(=O)c3c2NCN(CCc2ccccc2)C3)S1 (centres undefined)	TAAR1 ag 52.8 | TAAR1 ag conf 45.7 | Ga16 nonsel ag inactive | TAAR1 desens inactive | Ga16 nonsel ant inactive
O=C(Nc1ccc(C2SCCS2)cc1)c1ccccc1	TAAR1 ag 63.1 | TAAR1 ag conf 61.6 | Ga16 nonsel ag 28.4 | TAAR1 desens inactive | Ga16 nonsel ant 36.3
Cc1ccc(Nc2cc(C)nc(-c3ccccc3O)n2)cc1	none
CN(C)c1ccc(/C=C2\SC(=S)N(Nc3ncc(C(F)(F)F)cc3Cl)C2=O)cc1	CHO parental Ca 75.8, OX1R antag-1 100.3, TAAR1 ag 122.6, TAAR1 antag 87.3 | TAAR1 ag conf 76.1 | Ga16 nonsel ag 121.6 | TAAR1 desens 77.2 | Ga16 nonsel ant 90.2
